CaV13 ICDI inh: Primary screen for inhibitors of IQ motif and Ca2+-dependent inactivation inhibitor domain binding in CACNA1D, Förster resonance energy transfer in living cells, …. hit rate 0.098% among 340,000. inhibition, % at 12.3 µM. HEK cells, CFP/YFP FRET ICDI-IQ, plate reader, 10 min; percent FRET-ratio fall versus neutral wells;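 active = mean replicate inhibition of at least 30% and at least 1% of replicates passing that level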;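 note: 0% = median of the neutral control wells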
CendR NRP1 mod: modulators of CendR peptide binding to NRP-1, primary screen, biochemical, fluorescence polarization, uHTS | Neuropilin-1 (Homo sapiens), O14786 | FAM-RPARPAR peptide binding to NRP-1 | inhibition, % at 25 µM | hit rate 0.85% among 360,000 | AID 602438, 2012;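 active = inhibition or corrected inhibition above about 18%, plus a signal ratio from 0.5 to 1.5, limit read from the data, passing the limit was not always enough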
ADAM10 inh: human ADAM10 inhibitors, primary screen, biochemical, QFRET, HTS; Disintegrin and metalloproteinase domain-containing protein 10 (Homo sapiens), O14672; recombinant ADAM10, EDANS/DABCYL FRET peptide cleavage, 3 h; inhibition, % at 7 µM; hit rate 0.62% among 370,000;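 active = inhibition above a per-campaign cutoff equal to the mean of compounds falling between control-based bounds plus 3 SD, cut at about 20% in these data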;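 note: 0% = DMSO wells while the 100% control is not disclosed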
ADAM17 inh: ADAM17 inhibitors, primary screen, biochemical, QFRET; recombinant ADAM17, EDANS/DABCYL FRET peptide cleavage; inhibition, % at 6.95 µM; hit rate 0.83% among 370,000; AID 720648, 2013;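 active = inhibition above the mean of compounds lying between control limits plus 3 SD, set per campaign, cut at about 8.5% in these data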;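 note: 0% = DMSO-only wells as the low control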
Arr AP2 block: inhibitors of beta-arrestin/AP2 binding, primary screen, biochemical, GPCR trafficking, flow cytometry | FITC-arrestin peptide / GST-AP2 beads; AP2 beta2 appendage carries R879A mutation | inhibition, % at 10 µM | hit rate 0.31% among 340,000 | AID 504490, 2011;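 active = inhibition above a set limit, near 3 SD of compounds lacking own fluorescence, cut at about 54% in these data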;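 note: plate controls were DMSO wells for no effect and 5 µM unlabelled arrestin peptide for full effect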
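Test system: GST-tagged AP2 beta2-adaptin appendage (R879A) on 4 µm glutathione beads; also added: fluorescein-tagged arrestin peptide at 50 nM final; timing: 12 min plus 1 h, RT; signal: flow cytometry, FL1 (488/535 nm); read-out: percent drop in bead-associated FITC signal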
FAS-TE inh: FAS thioesterase domain inhibitors, primary screen, biochemical, fluorescence intensity, uHTS. inhibition, % at 15 µM. recombinant FAS-TE, OMFH fluorogenic substrate, fluorescence endpoint. hit rate 0.67% among 360,000. Fatty acid synthase (Homo sapiens), P49327. AID 602261, 2012;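 active = compounds whose normalised, plate-corrected inhibition of enzyme fluorescence in the single-dose primary screen is 50% or more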;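 note: 0% = DMSO with enzyme and 100% = substrate without enzyme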
* = called active by the depositor; i = inactive; / = no result shown. An excerpt weighted towards active compounds, which were near 2.9% of everything screened.

SMILES	CaV13 ICDI inh	CendR NRP1 mod	ADAM10 inh	ADAM17 inh	Arr AP2 block	FAS-TE inh
Cc1ccc(OCC(=O)c2c(N)n(C)c(=O)n(C)c2=O)c([N+](=O)[O-])n1	-7.1	20.6*	-18.7	-2.6	12.3	-7.1
Nc1[nH]c(C(=O)c2ccccc2)c(-c2ccccc2C(F)(F)F)c1C(=O)c1cccs1	-15.2	-9.3	1.6	-0.2	/	1.1
CS(=O)(=O)N(CC(=O)Nc1ccccc1-c1ccccc1)c1cccc(F)c1	-6.5	26.7*	7.2	0.7	3.3	16.6
COC(=O)[C@@]1(Sc2ccc(C)cc2)CC(=O)N(C(=O)CCc2ccccc2)[C@@H]1c1ccccc1	-6.5	-8.6	6.3	1.5	/	25.7
Cc1ccc(NC(=O)Nc2ccnc(-c3cccnc3)n2)cc1	42.8*	-1.1	-4.8	-0.7	20.5	3.9
C=CCOc1c(CNc2ncn[nH]2)cccc1OCC	-6.6	28.5*	-0.2	-0.1	5.0	-7.7
O=C(NC1CC1)c1ccc2sc([C@@H]3O[C@H](CO)[C@H](O)[C@H](O)[C@H]3O)nc2c1	-11.0	-8.8	-5.8	-4.1	/	-10.5
C=CCn1c(SCc2ccc(C(=O)Nc3nccs3)cc2)nnc1-c1ccc(C)c(Cl)c1	-13.2	-6.1	7.7	8.8*	-11.9	25.6
Cc1ccc(S(=O)(=O)/N=C2\C(=O)c3ccccc3C([O-])=C2n2cc[n+](CCC(C)C)c2)cc1	/	31.3*	/	/	-3.6	2.7
O=C(Nc1nc(-c2ccccc2)cs1)c1cccc([N+](=O)[O-])c1	-3.3	-0.5	13.4	7.7	2.9	56.9*
O=C(NC1CCCC1)[C@@H]1CCCN1C(=O)[C@@H](NC(=O)N1CCOCC1)c1ccccc1	-12.6	/	-1.6	1.3	/	/
CCOC(=O)C1(C)CCN1C(=O)c1cccc(C#N)c1 (stereo not given)	-9.2	-14.7	-0.5	0.2	/	-7.2
O=C(/C=C/[C@H]1O[C@@H](n2cnc3c(NC(=O)c4ccccc4)ncnc32)[C@H](O)[C@@H]1O)NCc1ccco1	-6.2	21.7*	-150.1	-4.2	/	-12.7
NC(=S)NNC(=S)Nc1ccccc1	-1.4	39.4*	-3.8	-0.1	0.0	-7.1
CC(=O)Oc1ccc(C(=O)Nc2cc(C)on2)cc1	55.9*	11.8	3.2	1.2	-7.8	-4.9
Cc1ccc(/C(N)=N/OC(=O)N2CCOCC2)cc1	-6.6	5.9	-1.8	-2.6	9.8	-2.5
Nc1[nH]c(C(=O)c2ccccc2)c(-c2ccccc2Br)c1C(=O)NCCc1c[nH]c2ccccc12	-11.0	-9.6	4.3	4.4	/	23.2
CC(C)(C)c1nnc(NC(=O)c2cc(-c3ccccc3)nc3ccccc23)s1	-3.4	3.6	3.3	-4.8	-2.1	13.4
CCOC(=O)[C@]12CCCC=C1N(CCCOC)C(=O)[C@@H]2CC(=O)NCc1ccccc1	/	/	-4.9	-8.3	/	/
Cc1ccc(N2C(=O)NC(NS(=O)(=O)c3ccc(C)cc3)(C(F)(F)F)C2=O)cc1 (stereo not given)	-2.1	9.0	-1.7	-2.5	4.5	-6.5
Nc1c(C(=O)NCc2cccnc2)sc(=S)n1-c1ccccc1	-4.8	2.5	1.8	2.0	10.5	-4.7
Oc1ccc(C[C@H]2CNC(=S)N2CC2CCCN2C[C@H](Cc2ccc(O)cc2)N2C[C@H](Cc3ccc(O)cc3)N(CC3CCCCC3)C2=S)cc1 (stereo not given in full)	-7.6	-8.6	22.2*	7.5	-3.0	-68.3
Cc1ccc2cc3cc(C(=O)NCCCN4CC(C)CC(C)C4)oc3nc2c1 (stereo not given)	-16.2	0.7	i	-353.8	0.6	-3.7
O=S(=O)(Nc1cc(S(=O)(=O)N2CCOCC2)ccc1NCC1CCCO1)c1ccccc1F (stereo not given)	-2.8	17.9	-0.9	0.7	-5.5	-8.9
Cc1cccc(C(O)c2ncc(-c3ccccc3F)[nH]2)c1C (stereo not given)	-13.3	29.9*	-3.2	-3.8	/	-5.3
N#CC1C(C#N)N2CCCN2C1c1ccc(Br)cc1 (stereo not given)	-20.3	31.1*	-10.6	-5.6	4.5	-5.5
